{"source": "ChEMBL document CHEMBL1135021", "about": "“Biotinylated lithocholic acids for affinity chromatography of mammalian DNA polymerases alpha and beta” (Bioorg Med Chem Lett, 2002)", "key": {"Nucleic Acid [1]": {"system": "Nucleic Acid", "assay": "Compound was evaluated for relative maximum velocity (Vmax) at a concentration of 10 uM on calf DNA polymerase alpha as a function of template primer dose", "assay_type": "nucleic-acid assay", "conditions": "Bos taurus", "how_it_was_run": "(§1)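 Kinetic runs used calf thymus pol α or rat pol β (0.05 units each) preincubated with compound at 0 °C for 10 min in Tris–HCl pH 7.5/DTT/glycerol/EDTA buffer. Either poly(dA)/oligo(dT)12–18 (2/1) template-primer or dTTP substrate was varied. Km and Vmax came from double reciprocal plots, Ki from Dixon plots.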"}, "Nucleic Acid [2]": {"system": "Nucleic Acid", "assay": "Compound was evaluated for relative maximum velocity (Vmax) at a concentration of 5 uM on calf DNA polymerase alpha as a function of template primer dose", "assay_type": "nucleic-acid assay", "conditions": "Bos taurus", "how_it_was_run": "as §1"}, "Nucleic Acid [3]": {"system": "Nucleic Acid", "assay": "Compound was evaluated for relative maximum velocity (Vmax) at a concentration of 10 uM on calf DNA polymerase alpha as a function of nucleotide substrate concentration", "assay_type": "nucleic-acid assay", "conditions": "Bos taurus", "how_it_was_run": "as §1"}, "Nucleic Acid [4]": {"system": "Nucleic Acid", "assay": "Compound was evaluated for relative maximum velocity (Vmax) at a concentration of 0 uM on calf DNA polymerase alpha as a function of nucleotide substrate concentration", "assay_type": "nucleic-acid assay", "conditions": "Bos taurus", "how_it_was_run": "as §1"}, "Nucleic Acid [5]": {"system": "Nucleic Acid", "assay": "Michaelis constant at a concentration of 5 uM on calf DNA polymerase alpha as a function of nucleotide substrate concentration", "assay_type": "nucleic-acid assay", "conditions": "Bos taurus", "how_it_was_run": "as §1"}, "Nucleic Acid [6]": {"system": "Nucleic Acid", "assay": "Compound was evaluated for Michaelis constant at a concentration of 0 uM on calf DNA polymerase alpha as a function of DNA template primer dose", "assay_type": "nucleic-acid assay", "conditions": "Bos taurus", "how_it_was_run": "as §1"}, "Nucleic Acid [7]": {"system": "Nucleic Acid", "assay": "Compound was evaluated for relative maximum velocity (Vmax) at a concentration of 5 uM on calf DNA polymerase alpha as a function of nucleotide substrate concentration", "assay_type": "nucleic-acid assay", "conditions": "Bos taurus", "how_it_was_run": "as §1"}, "Nucleic Acid [8]": {"system": "Nucleic Acid", "assay": "Compound was evaluated for relative maximum velocity (Vmax) at a concentration of 0 uM on calf DNA polymerase alpha as a function of DNA template primer dose", "assay_type": "nucleic-acid assay", "conditions": "Bos taurus", "how_it_was_run": "as §1"}, "Nucleic Acid [9]": {"system": "Nucleic Acid", "conditions": "Bos taurus; 25 uM"}, "Nucleic Acid [10]": {"system": "Nucleic Acid", "conditions": "Bos taurus; 25 uM", "remark": "listed apart in the source"}, "Nucleic Acid [11]": {"system": "Nucleic Acid", "conditions": "Bos taurus; 50 uM"}, "Nucleic Acid [12]": {"system": "Nucleic Acid", "conditions": "Bos taurus; 50 uM", "remark": "listed apart in the source"}, "Nucleic Acid [13]": {"system": "Nucleic Acid", "conditions": "Bos taurus; 25 uM", "remark": "listed apart in the source"}, "Nucleic Acid [14]": {"system": "Nucleic Acid", "conditions": "Bos taurus; 25 uM", "remark": "listed apart in the source"}, "[15]": {"system": "C[C@H](CCC(=O)O)[C@H]1CC[C@H]2[C@@H]3CCC4C[C@@H](O)CC[C@]4(C)[C@H]3CC[C@]12C", "conditions": "5 uM"}, "[16]": {"system": "C[C@H](CCC(=O)O)[C@H]1CC[C@H]2[C@@H]3CCC4C[C@@H](OC(=O)CCNC(=O)CCCCCNC(=O)CCCCCNC(=O)CCCCC5SCC6NC(=O)NC65)CC[C@]4(C)[C@H]3CC[C@]12C", "assay": "Michaelis constant at a concentration of 0 uM on rat DNA polymerase beta as a function of nucleotide substrate concentration", "how_it_was_run": "(§2)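 Rat DNA pol β (0.05 units) was used. Compound was dissolved in DMSO, sonicated 30 s, and preincubated with enzyme for 10 min at 0 °C in 50 mM Tris–HCl (pH 7.5), 1 mM dithiothreitol, 50% glycerol and 0.1 mM EDTA. It was then added to the standard reaction. Template-primer poly(dA)/oligo(dT)12–18 (2/1) or dTTP substrate was varied. Km and Vmax came from double reciprocal plots.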"}, "[17]": {"system": "C[C@H](CCC(=O)O)[C@H]1CC[C@H]2[C@@H]3CCC4C[C@@H](OC(=O)CCNC(=O)CCCCCNC(=O)CCCCCNC(=O)CCCCC5SCC6NC(=O)NC65)CC[C@]4(C)[C@H]3CC[C@]12C", "assay": "Compound was evaluated for relative maximum velocity (Vmax) at a concentration of 10 uM on rat DNA polymerase beta as a function of template primer dose", "how_it_was_run": "as §2"}, "[18]": {"system": "C[C@H](CCC(=O)O)[C@H]1CC[C@H]2[C@@H]3CCC4C[C@@H](O)CC[C@]4(C)[C@H]3CC[C@]12C", "conditions": "5 uM", "remark": "listed apart in the source"}, "[19]": {"system": "C[C@H](CCC(=O)O)[C@H]1CC[C@H]2[C@@H]3CCC4C[C@@H](OC(=O)CCNC(=O)CCCCCNC(=O)CCCCCNC(=O)CCCCC5SCC6NC(=O)NC65)CC[C@]4(C)[C@H]3CC[C@]12C", "assay": "Michaelis constant at a concentration of 10 uM on rat DNA polymerase beta as a function of nucleotide substrate concentration", "how_it_was_run": "as §1"}, "[20]": {"system": "C[C@H](CCC(=O)O)[C@H]1CC[C@H]2[C@@H]3CCC4C[C@@H](OC(=O)CCNC(=O)CCCCCNC(=O)CCCCCNC(=O)CCCCC5SCC6NC(=O)NC65)CC[C@]4(C)[C@H]3CC[C@]12C", "assay": "Michaelis constant at a concentration of 10 uM on rat DNA polymerase beta as a function of template primer dose", "how_it_was_run": "as §1"}, "[21]": {"system": "C[C@H](CCC(=O)O)[C@H]1CC[C@H]2[C@@H]3CCC4C[C@@H](O)CC[C@]4(C)[C@H]3CC[C@]12C", "conditions": "5 uM", "remark": "listed apart in the source"}, "[22]": {"system": "C[C@H](CCC(=O)O)[C@H]1CC[C@H]2[C@@H]3CCC4C[C@@H](OC(=O)CCNC(=O)CCCCCNC(=O)CCCCCNC(=O)CCCCC5SCC6NC(=O)NC65)CC[C@]4(C)[C@H]3CC[C@]12C", "assay": "Michaelis constant at a concentration of 0 uM on rat DNA polymerase beta as a function of template primer dose", "how_it_was_run": "as §1"}, "[23]": {"system": "C[C@H](CCC(=O)O)[C@H]1CC[C@H]2[C@@H]3CCC4C[C@@H](O)CC[C@]4(C)[C@H]3CC[C@]12C", "conditions": "0 uM"}, "[24]": {"system": "C[C@H](CCC(=O)O)[C@H]1CC[C@H]2[C@@H]3CCC4C[C@@H](O)CC[C@]4(C)[C@H]3CC[C@]12C", "conditions": "10 uM"}, "[25]": {"system": "C[C@H](CCC(=O)O)[C@H]1CC[C@H]2[C@@H]3CCC4C[C@@H](OC(=O)CCNC(=O)CCCCCNC(=O)CCCCCNC(=O)CCCCC5SCC6NC(=O)NC65)CC[C@]4(C)[C@H]3CC[C@]12C", "assay": "Compound was evaluated for relative maximum velocity (Vmax)at a concentration of 10 uM on rat DNA polymerase beta as a function of nucleotide substrate concentration", "how_it_was_run": "as §2"}, "[26]": {"system": "C[C@H](CCC(=O)O)[C@H]1CC[C@H]2[C@@H]3CCC4C[C@@H](O)CC[C@]4(C)[C@H]3CC[C@]12C", "conditions": "5 uM", "remark": "listed apart in the source"}, "[27]": {"system": "C[C@H](CCC(=O)O)[C@H]1CC[C@H]2[C@@H]3CCC4C[C@@H](OC(=O)CCNC(=O)CCCCCNC(=O)CCCCCNC(=O)CCCCC5SCC6NC(=O)NC65)CC[C@]4(C)[C@H]3CC[C@]12C", "assay": "Michaelis constant at a concentration of 20 uM on rat DNA polymerase beta as a function of template primer dose", "how_it_was_run": "as §1"}, "[28]": {"system": "C[C@H](CCC(=O)O)[C@H]1CC[C@H]2[C@@H]3CCC4C[C@@H](OC(=O)CCNC(=O)CCCCCNC(=O)CCCCCNC(=O)CCCCC5SCC6NC(=O)NC65)CC[C@]4(C)[C@H]3CC[C@]12C", "assay": "Michaelis constant at a concentration of 20 uMon rat DNA polymerase beta as a function of nucleotide substrate concentration", "conditions": "20 uM", "how_it_was_run": "as §1"}, "[29]": {"system": "C[C@H](CCC(=O)O)[C@H]1CC[C@H]2[C@@H]3CCC4C[C@@H](O)CC[C@]4(C)[C@H]3CC[C@]12C", "conditions": "10 uM", "remark": "listed apart in the source"}}, "data": [{"compound": "C[C@H](CCC(=O)O)[C@H]1CC[C@H]2[C@@H]3CCC4C[C@@H](OC(=O)CCNC(=O)CCCCCNC(=O)CCCCCNC(=O)CCCCC5SCC6NC(=O)NC65)CC[C@]4(C)[C@H]3CC[C@]12C", "note": "(stereo partly specified)", "values": [{"measurement": "Vmax", "setting": "Nucleic Acid [1]", "result": 21.3, "unit": "pM/h"}, {"measurement": "Vmax", "setting": "Nucleic Acid [2]", "result": 33.5, "unit": "pM/h"}, {"measurement": "Vmax", "setting": "Nucleic Acid [3]", "result": 17.8, "unit": "pM/h"}, {"measurement": "Vmax", "setting": "Nucleic Acid [4]", "result": 29.2, "unit": "pM/h"}, {"measurement": "Km", "setting": "Nucleic Acid [5]", "result": 1.65, "unit": "µM"}, {"measurement": "Km", "setting": "Nucleic Acid [6]", "result": 13, "unit": "µM"}, {"measurement": "Vmax", "setting": "Nucleic Acid [7]", "result": 24.3, "unit": "pM/h"}, {"measurement": "Vmax", "setting": "Nucleic Acid [8]", "result": 55.6, "unit": "pM/h"}]}, {"compound": "C[C@H](CCC(=O)O)[C@H]1CC[C@H]2[C@@H]3CCC4C[C@@H](O)CC[C@]4(C)[C@H]3CC[C@]12C", "note": "(stereo partly specified)", "values": [{"measurement": "Vmax", "setting": "Nucleic Acid [9]", "result": 31.3, "unit": "pM/h"}, {"measurement": "Km", "setting": "Nucleic Acid [10]", "result": 1.65, "unit": "µM"}, {"measurement": "Vmax", "setting": "Nucleic Acid [4]", "result": 29.2, "unit": "pM/h"}, {"measurement": "Vmax", "setting": "Nucleic Acid [11]", "result": 14.8, "unit": "pM/h"}, {"measurement": "Vmax", "setting": "Nucleic Acid [12]", "result": 17.7, "unit": "pM/h"}, {"measurement": "Vmax", "setting": "Nucleic Acid [8]", "result": 55.6, "unit": "pM/h"}, {"measurement": "Vmax", "setting": "Nucleic Acid [13]", "result": 24.9, "unit": "pM/h"}, {"measurement": "Km", "setting": "Nucleic Acid [14]", "result": 13, "unit": "µM"}]}, {"compound": "DNA polymerase beta (Rattus norvegicus) (from UniProt P06766)", "values": [{"measurement": "Vmax", "setting": "[15]", "result": 111, "unit": "pMl hr-1"}, {"measurement": "Km", "setting": "[16]", "result": 3.05, "unit": "µM"}, {"measurement": "Vmax", "setting": "[17]", "result": 111, "unit": "pMl hr-1"}, {"measurement": "Km", "setting": "[18]", "result": 6.28, "unit": "µM"}, {"measurement": "Km", "setting": "[19]", "result": 6.67, "unit": "µM"}, {"measurement": "Km", "setting": "[20]", "result": 9.98, "unit": "µM"}, {"measurement": "Vmax", "setting": "[21]", "result": 62.5, "unit": "pMl hr-1"}, {"measurement": "Km", "setting": "[22]", "result": 6.47, "unit": "µM"}, {"measurement": "Km", "setting": "[23]", "result": 3.05, "unit": "µM"}, {"measurement": "Km", "setting": "[24]", "result": 18.3, "unit": "µM"}, {"measurement": "Vmax", "setting": "[25]", "result": 62.5, "unit": "pMl hr-1"}, {"measurement": "Km", "setting": "[26]", "result": 9.41, "unit": "µM"}, {"measurement": "Km", "setting": "[27]", "result": 21.7, "unit": "µM"}, {"measurement": "Km", "setting": "[28]", "result": 9.49, "unit": "µM"}, {"measurement": "Km", "setting": "[29]", "result": 7.86, "unit": "µM"}]}]}
